# Data as given in ChEMBL document CHEMBL4145690, “Rational Design and Structure Validation of a Novel Peptide Inhibitor of the Adenomatous-Polyposis-Coli (APC)-Rho-Guanine-Nucleotide-Exchange-Factor-4 (Asef) Interaction” (J Med Chem, 2018).
# *1 amine or outer side, *2 acyl side, *3 side chain or, on linkers, in order; H or OH if unused. Where a SMILES comes first, the peptide text is derived from it. [ ]: non-standard residue; d: D form. The star is where a group is joined. Ala(4-thiazolyl) = N[C@@H](Cc1cscn1)C(=O)O; Leu(4,5-dehydro) = C=C(C)C[C@H](N)C(=O)O; X1 = O=C([C@H](Cc1ccc(Br)s1)N[*:1])[*:2]; Ala(2-furyl) = N[C@@H](Cc1ccco1)C(=O)O; Ala(cHept) = N[C@@H](CC1CCCCCC1)C(=O)O; 1Nal = N[C@@H](Cc1cccc2ccccc12)C(=O)O; 2Nal = N[C@@H](Cc1ccc2ccccc2c1)C(=O)O; Ala(cPent) = N[C@@H](CC1CCCC1)C(=O)O; Met(O2) = CS(=O)(=O)CC[C@H](N)C(=O)O; Gly(octyl) = CCCCCCCC[C@H](N)C(=O)O; Gly(cPent) = N[C@H](C(=O)O)C1CCCC1; Ala(cPr) = N[C@@H](CC1CC1)C(=O)O; Met(O) = CS(=O)CC[C@H](N)C(=O)O; 2Thi = N[C@@H](Cc1cccs1)C(=O)O; 3Thi = N[C@@H](Cc1ccsc1)C(=O)O; Cha = N[C@@H](CC1CCCCC1)C(=O)O; Aic = NC1(C(=O)O)Cc2ccccc2C1; Cba = N[C@@H](CC1CCC1)C(=O)O; Chg = N[C@H](C(=O)O)C1CCCCC1; Phg = N[C@H](C(=O)O)c1ccccc1; Tle = CC(C)(C)[C@H](N)C(=O)O; Ac8c = NC1(C(=O)O)CCCCCCC1; Pra = C#CC[C@H](N)C(=O)O; Cbz = O=C(OCc1ccccc1)*
# Molecular target: Adenomatous polyposis coli protein (Homo sapiens, UniProt P25054)
# Assay: Binding affinity to APC protein (303 to 739 residues) (unknown origin) incubated for 60 mins followed by probe addition and measured after 60 mins by competitive fluorescence polarization assay
# In short: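 Peptide in DMSO preincubated with protein 60 min at room temperature with shaking; probe added, then 60 min more. Controls: blank, tracer only, complex only. IC50 from dose-response curves, mean of three independent experiments.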
# Adenomatous polyposis coli protein, sequence (P25054 whole entry, the tested form may be a part): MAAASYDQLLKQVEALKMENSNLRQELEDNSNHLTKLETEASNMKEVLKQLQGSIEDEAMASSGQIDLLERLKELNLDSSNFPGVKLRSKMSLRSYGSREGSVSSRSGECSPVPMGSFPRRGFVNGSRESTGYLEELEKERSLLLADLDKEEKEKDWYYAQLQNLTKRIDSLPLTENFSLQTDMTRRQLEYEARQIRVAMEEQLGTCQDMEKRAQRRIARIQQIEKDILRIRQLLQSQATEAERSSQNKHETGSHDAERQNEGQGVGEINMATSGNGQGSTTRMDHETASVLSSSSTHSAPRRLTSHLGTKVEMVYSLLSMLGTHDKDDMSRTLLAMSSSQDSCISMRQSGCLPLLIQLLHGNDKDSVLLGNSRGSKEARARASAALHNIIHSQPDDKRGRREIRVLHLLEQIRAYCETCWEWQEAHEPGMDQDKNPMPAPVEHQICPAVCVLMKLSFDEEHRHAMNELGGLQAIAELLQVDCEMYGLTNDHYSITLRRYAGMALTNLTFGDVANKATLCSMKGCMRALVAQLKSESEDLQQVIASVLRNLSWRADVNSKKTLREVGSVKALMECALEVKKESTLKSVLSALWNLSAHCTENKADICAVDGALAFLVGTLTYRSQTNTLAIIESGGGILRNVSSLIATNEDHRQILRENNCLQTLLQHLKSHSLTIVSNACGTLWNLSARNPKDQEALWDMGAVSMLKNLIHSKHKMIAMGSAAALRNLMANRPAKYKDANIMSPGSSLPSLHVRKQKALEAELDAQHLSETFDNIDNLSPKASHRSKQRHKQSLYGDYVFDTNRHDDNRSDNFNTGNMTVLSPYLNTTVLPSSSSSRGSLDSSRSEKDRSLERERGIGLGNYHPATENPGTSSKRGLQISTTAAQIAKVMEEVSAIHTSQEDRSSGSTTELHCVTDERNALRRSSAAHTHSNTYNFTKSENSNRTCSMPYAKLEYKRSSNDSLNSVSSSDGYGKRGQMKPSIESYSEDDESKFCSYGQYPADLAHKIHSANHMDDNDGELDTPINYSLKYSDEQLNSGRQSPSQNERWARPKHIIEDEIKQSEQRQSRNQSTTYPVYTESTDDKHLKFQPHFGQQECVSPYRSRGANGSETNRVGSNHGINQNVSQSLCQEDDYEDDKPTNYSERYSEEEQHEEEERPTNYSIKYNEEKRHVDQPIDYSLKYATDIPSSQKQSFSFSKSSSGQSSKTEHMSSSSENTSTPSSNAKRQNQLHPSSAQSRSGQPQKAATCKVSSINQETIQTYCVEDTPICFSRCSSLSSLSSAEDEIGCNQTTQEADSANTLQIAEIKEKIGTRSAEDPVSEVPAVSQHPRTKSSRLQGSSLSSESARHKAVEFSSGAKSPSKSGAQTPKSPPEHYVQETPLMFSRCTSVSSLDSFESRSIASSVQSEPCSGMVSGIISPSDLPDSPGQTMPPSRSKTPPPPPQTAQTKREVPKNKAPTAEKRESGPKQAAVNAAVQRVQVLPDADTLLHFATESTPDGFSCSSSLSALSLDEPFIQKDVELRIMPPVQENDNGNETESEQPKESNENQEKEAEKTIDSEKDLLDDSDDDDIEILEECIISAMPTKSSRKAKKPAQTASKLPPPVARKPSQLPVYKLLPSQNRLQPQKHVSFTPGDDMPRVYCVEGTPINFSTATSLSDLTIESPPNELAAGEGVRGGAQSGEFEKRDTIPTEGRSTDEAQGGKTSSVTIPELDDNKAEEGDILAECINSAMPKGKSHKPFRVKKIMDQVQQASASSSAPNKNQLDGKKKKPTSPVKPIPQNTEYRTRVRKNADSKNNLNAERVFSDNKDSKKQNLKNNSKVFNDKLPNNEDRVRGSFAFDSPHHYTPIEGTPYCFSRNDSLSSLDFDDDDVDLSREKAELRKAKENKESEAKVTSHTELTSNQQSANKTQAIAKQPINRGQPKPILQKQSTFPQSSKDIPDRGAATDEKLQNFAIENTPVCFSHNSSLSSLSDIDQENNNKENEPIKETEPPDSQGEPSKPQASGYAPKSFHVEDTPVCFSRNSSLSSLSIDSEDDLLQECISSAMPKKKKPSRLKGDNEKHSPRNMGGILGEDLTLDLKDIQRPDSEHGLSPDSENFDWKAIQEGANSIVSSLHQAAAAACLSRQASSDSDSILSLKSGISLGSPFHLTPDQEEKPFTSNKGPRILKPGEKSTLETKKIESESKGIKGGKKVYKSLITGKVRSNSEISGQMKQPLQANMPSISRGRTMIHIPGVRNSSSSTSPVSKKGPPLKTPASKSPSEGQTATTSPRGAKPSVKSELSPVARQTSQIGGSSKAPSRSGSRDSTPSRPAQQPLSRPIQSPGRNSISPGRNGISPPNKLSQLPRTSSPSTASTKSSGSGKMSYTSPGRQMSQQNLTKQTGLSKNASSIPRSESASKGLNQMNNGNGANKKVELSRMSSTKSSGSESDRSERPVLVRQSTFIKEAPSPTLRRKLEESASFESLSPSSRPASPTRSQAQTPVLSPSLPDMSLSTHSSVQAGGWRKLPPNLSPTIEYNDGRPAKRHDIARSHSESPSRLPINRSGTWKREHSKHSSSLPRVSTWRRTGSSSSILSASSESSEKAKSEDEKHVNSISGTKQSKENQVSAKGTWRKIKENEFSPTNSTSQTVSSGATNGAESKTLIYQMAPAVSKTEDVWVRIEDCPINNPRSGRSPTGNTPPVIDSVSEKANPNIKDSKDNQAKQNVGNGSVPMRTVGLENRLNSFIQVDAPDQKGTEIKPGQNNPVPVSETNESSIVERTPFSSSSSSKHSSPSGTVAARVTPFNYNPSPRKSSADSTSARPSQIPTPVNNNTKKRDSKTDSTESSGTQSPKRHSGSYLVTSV
row,Structure (SMILES),IC50 [µM]
1,CC(C)C[C@H](NC(=O)[C@H](CC(=O)O)NC(=O)[C@H](CCC(=O)O)NC(=O)CNC(=O)[C@H](C)NC(=O)OCc1ccccc1)C(=O)N[C@@H](Cc1ccc(O)cc1)C(=O)N[C@@H](CCC(=O)O)C(N)=O (Cbz-AGEDLYE-NH2),6.35
2,CC(C)C[C@H](NC(=O)[C@H](CC(N)=O)NC(=O)[C@H](CCC(=O)O)NC(=O)CNC(=O)[C@H](C)NC(=O)OCc1ccccc1)C(=O)N[C@@H](Cc1ccc(O)cc1)C(=O)N[C@@H](CCC(=O)O)C(N)=O (Cbz-AGENLYE-NH2),5.19
3,C[C@H](NC(=O)OCc1ccccc1)C(=O)NCC(=O)N[C@@H](CCC(=O)O)C(=O)N[C@@H](CO)C(=O)NCC(=O)N[C@@H](Cc1ccc(O)cc1)C(=O)N[C@@H](CCC(=O)O)C(N)=O (Cbz-AGESGYE-NH2),109
4,C[C@H](NC(=O)OCc1ccccc1)C(=O)NCC(=O)N[C@@H](CCC(=O)O)C(=O)N[C@@H](CO)C(=O)N[C@@H](Cc1c[nH]cn1)C(=O)N[C@@H](Cc1ccc(O)cc1)C(=O)N[C@@H](CCC(=O)O)C(N)=O (Cbz-AGESHYE-NH2),50.6
5,CC(C)[C@H](NC(=O)[C@H](CO)NC(=O)[C@H](CCC(=O)O)NC(=O)CNC(=O)[C@H](C)NC(=O)OCc1ccccc1)C(=O)N[C@@H](Cc1ccc(O)cc1)C(=O)N[C@@H](CCC(=O)O)C(N)=O (Cbz-AGESVYE-NH2),12.4
6,C[C@H](NC(=O)OCc1ccccc1)C(=O)NCC(=O)N[C@@H](CCC(=O)O)C(=O)N[C@@H](CO)C(=O)N[C@@H](Cc1c[nH]c2ccccc12)C(=O)N[C@@H](Cc1ccc(O)cc1)C(=O)N[C@@H](CCC(=O)O)C(N)=O (Cbz-AGESWYE-NH2),10.5
7,C[C@H](NC(=O)OCc1ccccc1)C(=O)NCC(=O)N[C@@H](CCC(=O)O)C(=O)N[C@@H](CO)C(=O)N[C@@H](Cc1ccc(O)cc1)C(=O)N[C@@H](Cc1ccc(O)cc1)C(=O)N[C@@H](CCC(=O)O)C(N)=O (Cbz-AGESYYE-NH2),5.07
8,C[C@H](NC(=O)OCc1ccccc1)C(=O)NCC(=O)N[C@@H](CCC(=O)O)C(=O)N[C@@H](CO)C(=O)N[C@@H](Cc1cccc2ccccc12)C(=O)N[C@@H](Cc1ccc(O)cc1)C(=O)N[C@@H](CCC(=O)O)C(N)=O (Cbz-AGES[1Nal]YE-NH2),10.1
9,C[C@H](NC(=O)OCc1ccccc1)C(=O)NCC(=O)N[C@@H](CCC(=O)O)C(=O)N[C@@H](CO)C(=O)N[C@@H](Cc1ccsc1)C(=O)N[C@@H](Cc1ccc(O)cc1)C(=O)N[C@@H](CCC(=O)O)C(N)=O (Cbz-AGES[3Thi]YE-NH2),6.86
10,C[C@H](NC(=O)OCc1ccccc1)C(=O)NCC(=O)N[C@@H](CCC(=O)O)C(=O)N[C@@H](CO)C(=O)NC1(C(=O)N[C@@H](Cc2ccc(O)cc2)C(=O)N[C@@H](CCC(=O)O)C(N)=O)CCCCCCC1 (Cbz-AGES[Ac8c]YE-NH2),10.3
11,C[C@H](NC(=O)OCc1ccccc1)C(=O)NCC(=O)N[C@@H](CCC(=O)O)C(=O)N[C@@H](CO)C(=O)NC1(C(=O)N[C@@H](Cc2ccc(O)cc2)C(=O)N[C@@H](CCC(=O)O)C(N)=O)Cc2ccccc2C1 (Cbz-AGES[Aic]YE-NH2),25.6
12,C[C@H](NC(=O)OCc1ccccc1)C(=O)NCC(=O)N[C@@H](CCC(=O)O)C(=O)N[C@@H](CO)C(=O)N[C@@H](Cc1ccco1)C(=O)N[C@@H](Cc1ccc(O)cc1)C(=O)N[C@@H](CCC(=O)O)C(N)=O (Cbz-AGES[Ala(2-furyl)]YE-NH2),6.95
13,C[C@H](NC(=O)OCc1ccccc1)C(=O)NCC(=O)N[C@@H](CCC(=O)O)C(=O)N[C@@H](CO)C(=O)N[C@@H](Cc1cscn1)C(=O)N[C@@H](Cc1ccc(O)cc1)C(=O)N[C@@H](CCC(=O)O)C(N)=O (Cbz-AGES[Ala(4-thiazolyl)]YE-NH2),16.4
14,C[C@H](NC(=O)OCc1ccccc1)C(=O)NCC(=O)N[C@@H](CCC(=O)O)C(=O)N[C@@H](CO)C(=O)N[C@@H](CCS(C)(=O)=O)C(=O)N[C@@H](Cc1ccc(O)cc1)C(=O)N[C@@H](CCC(=O)O)C(N)=O (Cbz-AGES[Met(O2)]YE-NH2),5.73
15,C[C@H](NC(=O)OCc1ccccc1)C(=O)NCC(=O)N[C@@H](CCC(=O)O)C(=O)N[C@@H](CO)C(=O)N[C@@H](CC[S+](C)[O-])C(=O)N[C@@H](Cc1ccc(O)cc1)C(=O)N[C@@H](CCC(=O)O)C(N)=O (stereo partly specified) (Cbz-AGES[Met(O)]YE-NH2),13.9
16,C#CC[C@H](NC(=O)[C@H](CO)NC(=O)[C@H](CCC(=O)O)NC(=O)CNC(=O)[C@H](C)NC(=O)OCc1ccccc1)C(=O)N[C@@H](Cc1ccc(O)cc1)C(=O)N[C@@H](CCC(=O)O)C(N)=O (Cbz-AGES[Pra]YE-NH2),30.8
17,C[C@H](NC(=O)OCc1ccccc1)C(=O)NCC(=O)N[C@@H](CCC(=O)O)C(=O)N[C@@H](CO)C(=O)N[C@H](C(=O)N[C@@H](Cc1ccc(O)cc1)C(=O)N[C@@H](CCC(=O)O)C(N)=O)C(C)(C)C (Cbz-AGES[Tle]YE-NH2),31.5
18,C[C@H](NC(=O)OCc1ccccc1)C(=O)NCC(=O)N[C@@H](CCC(=O)O)C(=O)N[C@@H](CO)C(=O)N[C@@H](Cc1ccc(Br)s1)C(=O)N[C@@H](Cc1ccc(O)cc1)C(=O)N[C@@H](CCC(=O)O)C(N)=O (Cbz-AGES[X1]YE-NH2),5

# Now those with a lower IC50, led by results:
row,IC50 [µM],Structure (SMILES)
1,2.01,CC(C)C[C@H](NC(=O)[C@@H](NC(=O)[C@H](CCC(=O)O)NC(=O)CNC(=O)[C@H](C)NC(=O)OCc1ccccc1)[C@H](C)O)C(=O)N[C@@H](Cc1ccc(O)cc1)C(=O)N[C@@H](CCC(=O)O)C(N)=O
2,0.57,C[C@H](NC(=O)OCc1ccccc1)C(=O)NCC(=O)N[C@@H](CCC(=O)O)C(=O)N[C@@H](C)C(=O)N[C@@H](CC1CCCC1)C(=O)N[C@@H](Cc1ccc(O)cc1)C(=O)N[C@@H](CCC(=O)O)C(N)=O (Cbz-AGEA[Ala(cPent)]YE-NH2)
3,1.51,CC(C)C[C@H](NC(=O)[C@H](CS)NC(=O)[C@H](CCC(=O)O)NC(=O)CNC(=O)[C@H](C)NC(=O)OCc1ccccc1)C(=O)N[C@@H](Cc1ccc(O)cc1)C(=O)N[C@@H](CCC(=O)O)C(N)=O (Cbz-AGECLYE-NH2)
4,4.36,C[C@H](NC(=O)OCc1ccccc1)C(=O)NCC(=O)N[C@@H](CCC(=O)O)C(=O)N[C@@H](CO)C(=O)N[C@@H](Cc1ccccc1)C(=O)N[C@@H](Cc1ccc(O)cc1)C(=O)N[C@@H](CCC(=O)O)C(N)=O (Cbz-AGESFYE-NH2)
5,3.85,CC[C@H](C)[C@H](NC(=O)[C@H](CO)NC(=O)[C@H](CCC(=O)O)NC(=O)CNC(=O)[C@H](C)NC(=O)OCc1ccccc1)C(=O)N[C@@H](Cc1ccc(O)cc1)C(=O)N[C@@H](CCC(=O)O)C(N)=O (Cbz-AGESIYE-NH2)
6,3.3,CSCC[C@H](NC(=O)[C@H](CO)NC(=O)[C@H](CCC(=O)O)NC(=O)CNC(=O)[C@H](C)NC(=O)OCc1ccccc1)C(=O)N[C@@H](Cc1ccc(O)cc1)C(=O)N[C@@H](CCC(=O)O)C(N)=O (Cbz-AGESMYE-NH2)
7,3.96,C[C@H](NC(=O)OCc1ccccc1)C(=O)NCC(=O)N[C@@H](CCC(=O)O)C(=O)N[C@@H](CO)C(=O)N[C@@H](Cc1ccc2ccccc2c1)C(=O)N[C@@H](Cc1ccc(O)cc1)C(=O)N[C@@H](CCC(=O)O)C(N)=O (Cbz-AGES[2Nal]YE-NH2)
8,4.01,C[C@H](NC(=O)OCc1ccccc1)C(=O)NCC(=O)N[C@@H](CCC(=O)O)C(=O)N[C@@H](CO)C(=O)N[C@@H](Cc1cccs1)C(=O)N[C@@H](Cc1ccc(O)cc1)C(=O)N[C@@H](CCC(=O)O)C(N)=O (Cbz-AGES[2Thi]YE-NH2)
9,1.94,C[C@H](NC(=O)OCc1ccccc1)C(=O)NCC(=O)N[C@@H](CCC(=O)O)C(=O)N[C@@H](CO)C(=O)N[C@@H](CC1CCCCCC1)C(=O)N[C@@H](Cc1ccc(O)cc1)C(=O)N[C@@H](CCC(=O)O)C(N)=O (Cbz-AGES[Ala(cHept)]YE-NH2)
10,0.62,C[C@H](NC(=O)OCc1ccccc1)C(=O)NCC(=O)N[C@@H](CCC(=O)O)C(=O)N[C@@H](CO)C(=O)N[C@@H](CC1CCCC1)C(=O)N[C@@H](Cc1ccc(O)cc1)C(=O)N[C@@H](CCC(=O)O)C(N)=O (Cbz-AGES[Ala(cPent)]YE-NH2)
11,1.26,C[C@H](NC(=O)OCc1ccccc1)C(=O)NCC(=O)N[C@@H](CCC(=O)O)C(=O)N[C@@H](CO)C(=O)N[C@@H](CC1CC1)C(=O)N[C@@H](Cc1ccc(O)cc1)C(=O)N[C@@H](CCC(=O)O)C(N)=O (Cbz-AGES[Ala(cPr)]YE-NH2)
12,1.53,C[C@H](NC(=O)OCc1ccccc1)C(=O)NCC(=O)N[C@@H](CCC(=O)O)C(=O)N[C@@H](CO)C(=O)N[C@@H](CC1CCC1)C(=O)N[C@@H](Cc1ccc(O)cc1)C(=O)N[C@@H](CCC(=O)O)C(N)=O (Cbz-AGES[Cba]YE-NH2)
13,1.3,C[C@H](NC(=O)OCc1ccccc1)C(=O)NCC(=O)N[C@@H](CCC(=O)O)C(=O)N[C@@H](CO)C(=O)N[C@@H](CC1CCCCC1)C(=O)N[C@@H](Cc1ccc(O)cc1)C(=O)N[C@@H](CCC(=O)O)C(N)=O (Cbz-AGES[Cha]YE-NH2)
14,2.95,C[C@H](NC(=O)OCc1ccccc1)C(=O)NCC(=O)N[C@@H](CCC(=O)O)C(=O)N[C@@H](CO)C(=O)N[C@H](C(=O)N[C@@H](Cc1ccc(O)cc1)C(=O)N[C@@H](CCC(=O)O)C(N)=O)C1CCCCC1 (Cbz-AGES[Chg]YE-NH2)
15,4.07,C[C@H](NC(=O)OCc1ccccc1)C(=O)NCC(=O)N[C@@H](CCC(=O)O)C(=O)N[C@@H](CO)C(=O)N[C@H](C(=O)N[C@@H](Cc1ccc(O)cc1)C(=O)N[C@@H](CCC(=O)O)C(N)=O)C1CCCC1 (Cbz-AGES[Gly(cPent)]YE-NH2)
16,3.02,CCCCCCCC[C@H](NC(=O)[C@H](CO)NC(=O)[C@H](CCC(=O)O)NC(=O)CNC(=O)[C@H](C)NC(=O)OCc1ccccc1)C(=O)N[C@@H](Cc1ccc(O)cc1)C(=O)N[C@@H](CCC(=O)O)C(N)=O (Cbz-AGES[Gly(octyl)]YE-NH2)
17,3.64,"C=C(C)C[C@H](NC(=O)[C@H](CO)NC(=O)[C@H](CCC(=O)O)NC(=O)CNC(=O)[C@H](C)NC(=O)OCc1ccccc1)C(=O)N[C@@H](Cc1ccc(O)cc1)C(=O)N[C@@H](CCC(=O)O)C(N)=O (Cbz-AGES[Leu(4,5-dehydro)]YE-NH2)"
18,4.29,C[C@H](NC(=O)OCc1ccccc1)C(=O)NCC(=O)N[C@@H](CCC(=O)O)C(=O)N[C@@H](CO)C(=O)N[C@H](C(=O)N[C@@H](Cc1ccc(O)cc1)C(=O)N[C@@H](CCC(=O)O)C(N)=O)c1ccccc1 (Cbz-AGES[Phg]YE-NH2)
